Activity calls are given as the source filed them. The rule behind the calls is not given here.
Legend:
HT-22 [1] = assay: Cytoprotection against glutamate-induced oxidative stress in mouse HT22 cells assessed as decrease in iNOS mRNA level at 1 uM after 24 hrs by RT-PCR method; assay type: functional, cell-based
Procedure, shortened: (§1)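 HT-22 mouse hippocampal cells grown in high-glucose DMEM with 10% heat-inactivated FBS at 37 °C, 5% CO2. Compound (1 μM; DMSO stock, final DMSO 0.025%) added together with 2 mM glutamate for 24 h. Transcripts measured by qRT-PCR. iNOS or Bax/Bcl-2 ratio reported as fold change vs untreated control (set at 1) by the ΔΔCt method.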

[2] = molecular target: T1, Amyloid-beta precursor protein (Homo sapiens, UniProt P05067); assay: Disruption of recombinant human amyloid beta (1 to 40) fibrils at 10 uM after 24 hrs by ThT fluorescence assay relative to control
T1 sequence (P05067 whole entry): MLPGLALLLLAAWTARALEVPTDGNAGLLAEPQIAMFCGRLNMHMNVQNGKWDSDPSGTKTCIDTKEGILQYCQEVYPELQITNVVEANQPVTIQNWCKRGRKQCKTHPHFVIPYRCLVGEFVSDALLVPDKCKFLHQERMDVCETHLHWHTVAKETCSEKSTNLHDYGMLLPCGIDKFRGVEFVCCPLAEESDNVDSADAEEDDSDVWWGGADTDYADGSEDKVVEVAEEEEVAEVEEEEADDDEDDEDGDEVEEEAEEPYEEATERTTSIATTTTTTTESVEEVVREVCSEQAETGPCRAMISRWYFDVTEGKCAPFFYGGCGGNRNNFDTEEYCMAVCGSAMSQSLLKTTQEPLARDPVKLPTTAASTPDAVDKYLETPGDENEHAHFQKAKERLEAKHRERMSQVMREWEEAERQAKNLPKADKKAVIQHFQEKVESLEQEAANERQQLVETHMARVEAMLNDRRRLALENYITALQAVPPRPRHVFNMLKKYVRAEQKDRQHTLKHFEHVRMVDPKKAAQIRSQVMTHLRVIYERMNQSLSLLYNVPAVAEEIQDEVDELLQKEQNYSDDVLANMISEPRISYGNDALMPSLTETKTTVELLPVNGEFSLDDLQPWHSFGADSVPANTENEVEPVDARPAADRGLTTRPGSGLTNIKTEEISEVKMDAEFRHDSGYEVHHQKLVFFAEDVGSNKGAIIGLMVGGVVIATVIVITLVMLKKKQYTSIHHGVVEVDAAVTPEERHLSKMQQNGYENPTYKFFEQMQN
Procedure, shortened: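 Aβ1-40 fibrils (10 μM in 150 mM MOPS, pH 6.9) incubated 24 h at 37 °C with compound at 10 μM. ThT added to 20 μM, 1 h at 37 °C in the dark, excitation 440 nm, emission 485 nm. Intensity normalized to fibrils alone. Triplicate, mean ± SD. Intrinsic compound fluorescence measured without peptide.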

[3] = molecular target: T1, Amyloid-beta precursor protein; assay: Disruption of recombinant human amyloid beta (1 to 40) fibrils at 10 uM after 24 hrs by atomic force microscopic method
Procedure, shortened: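 10 μM Aβ1-40 fibrils plus 10 μM compound, incubated 24 h at 37 °C. Spread on fresh mica, adsorbed 5 min, water-washed, dried under nitrogen, imaged by AFM. No smoothing or noise reduction applied.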

HT-22 [4] = assay: Cytoprotection against glutamate-induced apoptosis in mouse HT22 cells assessed as decrease in Bax/Bcl2 ratio at 1 uM after 24 hrs by RT-PCR method; assay type: functional, cell-based; procedure, shortened: as §1
[5] = Cytotoxicity against mouse HT22 cells assessed as reduction in cell viability after 24 hrs by MTT assay; assay type: cell-based, HT-22
Procedure, shortened: (§2)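 HT-22 cells (5 × 10^3 per well) plated, then treated the next day for 24 h with compound in complete medium (1–25 μM range; 10 mM DMSO stock, final DMSO 0.025%; DMSO as negative control). MTT at 0.5 mg/mL final, 2 h, 37 °C; formazan solubilized, A570 read. Mean of at least three independent experiments ± SD.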

HT-22 [6] = assay: Cytoprotection against glutamate-induced excitotoxicity in mouse HT22 cells assessed as increase in cell viability at 1 uM after 24 hrs by optical microscopic assay; assay type: functional, cell-based
Procedure, shortened: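 Cells co-treated 24 h with 2 mM glutamate plus compound at 1 μM. Viable cells judged from optical microscope images.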

HT-22 [7] = assay: Cytoprotection against glutamate-induced excitotoxicity in mouse HT22 cells assessed as decrease in glutamate-induced cell cycle arrest at sub-G1 phase at 1 uM after 24 hrs by propidium iodide staining based flow cytometry; assay type: functional
Procedure, shortened: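 HT-22 cells (1.5 × 10^5 per well) co-treated 24 h with 2 mM glutamate plus compound at 1 μM, final DMSO 0.025%. Pelleted, PBS-washed, stained 30 min in PI solution (50 μg/mL PI, Triton, Na citrate). DNA content read by flow cytometry and the SubG1 fraction scored. Mean of three independent experiments ± SD.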

[8] = molecular target: T1, Amyloid-beta precursor protein; assay: Disruption of recombinant human amyloid beta (1 to 40) fibrils after 2 hrs by ThT fluorescence assay
[9] = molecular target: T1, Amyloid-beta precursor protein; assay: Disruption of recombinant human amyloid beta (1 to 40) fibrils after 24 hrs by ThT fluorescence assay
HT-22 [10] = assay: Cytotoxicity against mouse HT22 cells assessed as reduction in cell viability at 10 uM after 24 hrs by MTT assay; assay type: cell-based; details: ht-22, 24 h; procedure, shortened: as §2
HT-22 [11] = assay: Cytoprotection against glutamate-induced excitotoxicity in mouse HT22 cells assessed as increase in cell proliferation at 1 uM after 24 hrs by MTT assay; assay type: functional, cell-based
Procedure, shortened: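 HT-22 cells (5 × 10^3 per well) co-treated 24 h at 37 °C with 2 mM glutamate plus compound at 1 μM, final DMSO 0.025%. MTT added to 0.5 mg/mL final for 2 h, formazan dissolved in acidified isopropanol/NP40, A570 read. Proliferation relative to untreated control (100%). Mean of at least three independent experiments ± SD.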

HT-22 [12] = assay: Cytotoxicity against mouse HT22 cells assessed as reduction in cell viability at 5 uM after 24 hrs by MTT assay; assay type: cell-based; details: ht-22, 24 h; procedure, shortened: as §2

With `COc1cc(/C=C/C(=O)CC(=O)/C=C/c2ccc(O)c(OC)c2)ccc1O` [CURCUMIN] the Activity (HT-22 [1]) was “Active”, the Activity [2] was over 75% and the Activity [3] was “Active”. The Activity (HT-22 [4]) was “Active”, the MNTC at 24 h [5] was 1000 nM and the Activity (HT-22 [6]) was “Active”. For the same molecule, the Activity (HT-22 [7]) was “Active”, the Activity [8] was “Dose-dependent effect” and the Activity [9] was “Dose-dependent effect”. For the same molecule, the Activity (HT-22 [10]) was “Toxic” and the Activity (HT-22 [11]) was “Active”.

With `COc1cc(/C=C/c2cc(/C=C/c3ccc(OC(C)=O)c(OC)c3)[nH]n2)ccc1OC(C)=O` the Activity (HT-22 [1]) was “Active”, the Activity [2] was over 75% and the Activity (HT-22 [12]) was “Toxic”. For the same molecule, the Activity (HT-22 [4]) was “Active”, the MNTC at 24 h [5] was 1000 nM and the Activity (HT-22 [6]) was “Active”. The Activity (HT-22 [7]) was “Active”, the DC50 [8] was 650 nM and the DC50 ([9]; read-out: DC50) was 310 nM. For the same molecule, the Activity (HT-22 [11]) was “Active”.

With `COc1cc(/C=C/c2cc(C)[nH]n2)ccc1O` the Activity [2] was “Active” and the DC50 ([9]; read-out: DC50) was 38800 nM.

For `C(=C\c1cc(/C=C/c2ccccc2)[nH]n1)/c1ccccc1`, the Activity [2] was “Active” and the DC50 [9] was “Not Active”.

With `COc1cc(/C=C/C(=O)/C=C(/C)O)ccc1O` the Activity [2] was “Active” and the DC50 [9] was “Not Active”.

With `COc1cc(/C=C/c2cc(/C=C/c3ccc(O)c(OC)c3)[nH]n2)ccc1O` [CURCUMIN PYRAZOLE] the Activity [2] was over 75%, the Activity [8] was “Dose-dependent effect” and the Activity [9] was “Dose-dependent effect”. The DC50 ([9]; read-out: DC50) was 1470 nM.

In the case of `COc1cc(/C=C/C(=O)/C=C(O)/C=C/c2ccc(OC(C)=O)c(OC)c2)ccc1OC(C)=O`, the Activity (HT-22 [1]) is reported as “Active”, the Activity (HT-22 [12]) is reported as “Toxic” and the Activity (HT-22 [4]) is reported as “Active”. For the same molecule, the MNTC at 24 h [5] was 1000 nM, the Activity (HT-22 [6]) was “Active” and the Activity (HT-22 [7]) was “Active”. For the same molecule, the DC50 [8] was 1000 nM, the DC50 ([9]; read-out: DC50) was 1950 nM and the Activity (HT-22 [11]) was “Active”.

For `COc1cc(/C=C/C(=O)/C(CCCN2C(=O)c3ccccc3C2=O)=C(O)/C=C/c2ccc(O)c(OC)c2)ccc1O`, the Activity [2] was over 75% and the DC50 ([9]; read-out: DC50) was 1160 nM.

In the case of `COc1cccc(/C=C/C(=O)/C=C(O)/C=C/c2cccc(OC)c2)c1`, the DC50 [9] is reported as “Not Active”.

For `O=C(/C=C(O)/C=C/c1ccccc1)/C=C/c1ccccc1`, the Activity [2] was “Active”, the Activity [3] was “inactive” and the DC50 [9] was “Not Active”.

With `O=C(/C=C/c1ccccc1)/C(CCCN1C(=O)c2ccccc2C1=O)=C(O)/C=C/c1ccccc1` the Activity [2] was “Active” and the DC50 [9] was “Not Active”.

From ChEMBL document CHEMBL4229461 (Bioorg Med Chem, 2018)
